From PubChem
In the library only some 2.6% were active in any assay of this set; here they are far more common.
ABHD4 inh: ABHD4 inhibitors, primary screen, biochemical, fluorescence polarization, mouse; AID 720543, 2013; 370,000 tested, 0.54% active; purified mABHD4, FP-Rh probe fluorescence polarization; inhibition, % at 8.92 µM; (Lyso)-N-acylphosphatidylethanolamine lipase (Mus musculus), Q8VD66;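 active = inhibition exceeding the mean over every tested compound plus 3 SD, cut at about 30% in these data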;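 note: 0% = plate median of compound wells and 100% = S159A mutant with DMSO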
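system = mouse ABHD4 enzyme, wild type | medium = HEPES pH 7.0, NaCl, Pluronic buffer | also added = FP-Rh probe | incubation = Enzyme–compound pre-incubation 45 min, then probe 60 min, both 25 °C | technique = fluorescence polarization, excitation 525 nm, emission 598 nm, BODIPY TMR filters | controls = S159A mutant high control, sample median low control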
TCR CD3 inh: inhibitors of human TCR-CD3 interaction, primary screen, biochemical, fluorescence, TAMRA-labeled TCR probe; 360,000 tested, 0.37% active; T-cell receptor (TCR); inhibition, % at 9.4 µM; in the data active = inhibition above about 19%;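 note: recombinant mutant TCR 2C K166C tagged with TAMRA read by polarization; 0% = receptor in buffer alone and 100% = receptor with positive control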
SIAE primary: human SIAE inhibitors, primary screen, biochemical, fluorescence polarization, FP-Rh probe, 1536-well HTS; Sialate O-acetylesterase (Homo sapiens), Q9HAT2; SIAE FP-Rh probe binding; AID 1053197, 2014; 370,000 tested, 0.69% active; inhibition, % at 9.66 µM;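 active = inhibition above a cutoff: mean of compounds within the control limits plus 3 SD of those, cut at about 17% in these data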;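 note: 0% = plate median of compound wells and 100% = probe without SIAE protein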
Target sequence (Q9HAT2 whole entry, looked up): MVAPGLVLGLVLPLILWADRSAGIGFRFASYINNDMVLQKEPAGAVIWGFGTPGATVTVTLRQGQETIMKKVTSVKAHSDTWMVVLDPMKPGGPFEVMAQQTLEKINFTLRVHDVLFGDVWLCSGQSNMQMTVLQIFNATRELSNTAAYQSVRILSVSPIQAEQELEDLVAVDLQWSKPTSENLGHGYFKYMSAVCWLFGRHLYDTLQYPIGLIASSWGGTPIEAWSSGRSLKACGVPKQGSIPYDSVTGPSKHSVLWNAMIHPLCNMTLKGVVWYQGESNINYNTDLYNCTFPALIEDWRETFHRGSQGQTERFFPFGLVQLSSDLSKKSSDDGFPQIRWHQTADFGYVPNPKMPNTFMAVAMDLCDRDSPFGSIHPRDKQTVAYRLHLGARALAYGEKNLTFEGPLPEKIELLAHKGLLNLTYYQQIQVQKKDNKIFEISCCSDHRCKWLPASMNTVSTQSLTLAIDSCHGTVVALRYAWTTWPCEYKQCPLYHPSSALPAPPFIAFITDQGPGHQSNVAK
HTRA1 inh: HTRA1 serine protease inhibitors, primary screen, biochemical, fluorescence polarization, HTS | AID 504803, 2011 | Q92743 | inhibition, % at 5.96 µM | recombinant HTRA1, FP-rhodamine activity-based probe | 340,000 tested, 0.5% active; in the data active = inhibition above about 36%;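 note: 0% = enzyme with DMSO and 100% = wells lacking enzyme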
PRMT1 inh: PRMT1 methyltransferase inhibitors, primary screen, biochemical, fluorescence polarization; recombinant PRMT1, activity-based probe fluorescence polarization; 370,000 tested, 1.3% active; inhibition, % at 2.79 µM;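 active = inhibition above about 21% made by adding two undisclosed values, limit read from the data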
The depositor's hits bear a star; . = no result shown.

SMILES	ABHD4 inh	TCR CD3 inh	SIAE primary	HTRA1 inh	PRMT1 inh
O=C(CC(Nc1ccccc1Cl)C(=O)OCC(=O)c1cccs1)c1ccccc1 (stereo unspecified)	-8	9	-1	-9	21*
CCOC(=O)c1ccc(NC(=O)c2nc[nH]c2C(=O)NC[C@H](C)O)cc1	-6	-5	-4	-11	-2
CCCC1=NN2C(=N)/C(=C\c3ccc(SCc4ccco4)o3)C(=O)N=C2S1	.	.	.	-68	.
COc1cc(-c2nnc(-c3cccs3)o2)cc(OC)c1OC	-5	-4	18*	-3	0
Cc1ccc(NC(=O)COC(=O)/C=C/c2ccco2)cc1S(=O)(=O)N(C)C	-1	6	-12	-12	21*
O=c1c2c3nc4ccccc4nc3n(Cc3ccccc3)c2ncn1Cc1ccco1	-20	4	-10	-55	38*
COc1ccc(Sc2cccc(Cl)c2)c(C(=O)O)c1	8	3	-2	.	-1
Nc1cc(Cl)ccc1C(=O)OCC(=O)NC1CCCCCCC1	-2	4	13	-4	0
O=C(c1cccs1)N1C[C@@H](O)[C@H](n2cc(C3CC3)nn2)C[C@@H]1c1ccc(Cl)cc1	4	8	-3	3	-2
Nc1cc(=O)[nH]c(SCC(=O)Nc2cc(S(=O)(=O)N3CCCCCC3)ccc2Cl)n1	-9	-3	-16	-10	23*
CCCCn1c(N)c(N(CCOC)C(=O)COC(=O)CNC(=O)c2ccc(Cl)c(Cl)c2)c(=O)[nH]c1=O	-4	-1	-5	0	-2
Cc1ccc(C(=O)OCC(=O)N2CCCC2)cc1	0	-6	8	11	3
CCOc1ccc(N)cc1OC	13	-3	24*	17	5
S=C(Nc1ccccc1)Nc1ccccn1	-3	2	4	0	2
O=C(CSC1=NCCS1)Nc1ccccc1F	-7	-6	1	-2	22*
N#CC(C#SN)=C1CCCCC1	15	5	2	-1	24*
Cc1ccccc1C(=O)N1CCN(CCNC(=O)C(=O)Nc2ccc(Br)cc2)CC1	0	2	-7	-4	-5
Cc1ccccc1CNC(=O)CN1CCCc2ccccc21	-3	.	3	.	-6
COCCn1c(C)cc(/C=C2\NC(=S)N(C)C2=O)c1C	-3	-1	2	8	22*
CC(=O)C1=C(C)N(CC(C)C)C(=S)NC1c1cccc(Cl)c1 (stereo unspecified)	-2	-5	12	.	0
Oc1ccc(N=C/C=C/c2cccc(Br)c2)cc1-c1nc2ccccc2s1	.	.	.	44*	.
O=C(O)c1ccccc1Nc1ccnc(C(F)(F)F)c1	-1	5	-2	3	-1
COc1ccccc1-n1c(=S)[nH]c2c(sc(=S)n2-c2ccccc2C)c1=O	1	-1	-2	-15	87*
CCC(CC)C(=O)Nc1cccc(C(=O)Nc2ccc(S(=O)(=O)Nc3ccc(C)cc3)cc2)c1	-138	24*	-166	-131	6
C=CCNC(=O)C1CC(=O)N(c2ccc(OCC(=O)Nc3ccccc3)cc2)C1 (stereo unspecified)	5	4	18*	-10	1
SMILES	ABHD4 inh	TCR CD3 inh	SIAE primary	HTRA1 inh	PRMT1 inh
O=C(O)c1ccccc1CSC1=NCCS1	-4	14	0	6	21*
COc1cc(-c2nnc3n2CCCCC3)cc(OC)c1OC	-8	-10	-1	3	-4
CCOc1ccccc1-n1c(=S)sc2c(=O)n(-c3ccccc3)c(=S)[nH]c21	1	6	19*	-3	78*
COc1ccc(CCNc2nc(C)nc3c2nnn3Cc2ccccc2)cc1OC	-1	-3	-3	-6	2
CC(C)(C)N(NS(=O)(=O)c1ccc(F)cc1)c1ccccc1	8	2	7	6	22*
COc1cc2c(ccc3cc(OC)c(OC)c(O)c32)cc1O	6	39*	17	24	0
CC(C(=O)OCC(=O)c1cccc([N+](=O)[O-])c1)N1C(=O)C2C3C=CC(C3)C2C1=O (stereo unspecified)	-2	2	-5	2	2
